Assay results taken from ChEMBL document CHEMBL4000163, “Pyrazole derived ultra-short antimicrobial peptidomimetics with potent anti-biofilm activity” (Eur J Med Chem, 2017).
Values after ≈ are worked out from the molar mass of the structure shown. Active and inactive are the calls of the source. No cut-off for these calls is given here.

Experiments:
Staphylococcus aureus [1] = assay: Antimicrobial activity against Staphylococcus aureus KCTC 1621 incubated for 18 to 20 hrs by broth microdilution assay; format: functional; conditions: read-out: MIC100
Method in brief: (§1)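 Broth microdilution in 1% peptone. Inoculum was 2 × 10⁶ CFU/mL mixed 1:1 with serial 2-fold peptide dilutions and incubated 18–20 h at 37 °C. Growth was read as absorbance at 600 nm; MIC is the lowest peptide concentration giving 100% growth inhibition.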

[2] = system: Staphylococcus epidermidis; assay: Antimicrobial activity against Staphylococcus epidermidis KCTC 1917 incubated for 18 to 20 hrs by broth microdilution assay; format: functional; conditions: read-out: MIC100; method in brief: as §1
Escherichia coli [3] = assay: Antimicrobial activity against Escherichia coli KCTC 1682 incubated for 18 to 20 hrs by broth microdilution assay; format: functional; conditions: read-out: MIC100; method in brief: as §1
Pseudomonas aeruginosa [4] = assay: Antimicrobial activity against Pseudomonas aeruginosa KCTC 1637 incubated for 18 to 20 hrs by broth microdilution assay; format: functional; conditions: read-out: MIC100; method in brief: as §1
Escherichia coli [5] = assay: Induction of inner membrane permeabilisation in Escherichia coli ML-35 assessed as ONPG hydrolysis up to 30 ug/ml by beta-galactosidase enzyme coupled spectrophotometric analysis; format: functional
Method in brief: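 E. coli ML-35 (constitutive cytoplasmic β-galactosidase, lactose permease-deficient) washed and resuspended to OD600 0.5 in 10 mM sodium phosphate pH 7.4, 100 mM NaCl, with 1.5 mM ONPG. o-Nitrophenol release tracked spectrophotometrically over time after peptide addition at various concentrations.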

Pseudomonas aeruginosa [6] = assay: Antibiofilm activity against multidrug-resistant Pseudomonas aeruginosa CCARM 2095 after 24 hrs by crystal violet staining based method; format: functional; conditions: CCARM 2095, 24 h
Method in brief: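 MDRPA 2095 (1×10^6 cfu/mL) in MHB with 0.2% glucose, 24 h at 37 °C with or without peptide (2-fold dilutions, 1-64 µg/mL), six wells each. Wells washed with PBS, methanol-fixed, stained with 0.1% crystal violet 5 min, stain resolubilized in 95% ethanol, absorbance at 600 nm.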

[7] = Therapeutic index, ratio of MHC for sheep RBC to geometric mean of MICs for four bacterial strains
Staphylococcus aureus [8] = assay: Induction of cytoplasmic membrane depolarization in Staphylococcus aureus KCTC 1621 assessed as loss of membrane potential after 1 hr by DiSC3(5) dye based fluorescence assay; format: functional
[9] = Therapeutic index, ratio of MHC for sheep RBC to MIC for Staphylococcus aureus KCTC 1621
[10] = Therapeutic index, ratio of MHC for sheep RBC to MIC for Staphylococcus epidermidis KCTC 1917
[11] = Therapeutic index, ratio of MHC for sheep RBC to geometric mean of MICs for four bacterial strains; remark: listed apart in the source
Escherichia coli [12] = assay: Antimicrobial activity against Escherichia coli KCTC 1682 using 4 hrs trypsin incubated compound measured after overnight incubation by radial diffusion assay; format: functional
Method in brief: (§2)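 Radial diffusion: mid-log cells (2×10^6 CFU/ml in LB) in 0.7% agarose. Peptide stock (10 mg/mL) added to trypsin in PBS (0.2 µg/mL), 4 h at 37 °C, stopped by liquid-nitrogen freezing; 10 µL on paper discs on the plates, overnight at 37 °C. Clearance-zone diameters measured.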

Staphylococcus aureus [13] = assay: Antimicrobial activity against Staphylococcus aureus KCTC 1621 using 4 hrs trypsin incubated compound measured after overnight incubation by radial diffusion assay; format: functional; method in brief: as §2
Escherichia coli [14] = assay: Induction of outer membrane permeabilization in Escherichia coli KCTC 1682 assessed as NPN uptake by spectrofluorophotometric analysis; format: functional
Method in brief: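 E. coli KCTC 1682 at OD600 0.05 in 5 mM HEPES pH 7.2 with 5 mM KCN; NPN 10 µM final, background fluorescence recorded (ex 350, em 420 nm). Peptide aliquots at various concentrations added and fluorescence followed over time until no further rise.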

Enterococcus faecium = assay: Antibacterial activity against vancomycin-resistant Enterococcus faecium ATCC 51559 after 18 to 20 hrs by broth microdilution assay; format: functional; conditions: read-out: MIC100
Method in brief: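 Broth microdilution in 1% peptone: bacteria at 2 × 10⁶ CFU/mL mixed 1:1 with serial 2-fold peptide dilutions, 18-20 h at 37 °C; growth read as absorbance at 600 nm. MIC taken as lowest concentration giving 100% growth inhibition.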

Pseudomonas aeruginosa [15] = assay: Potency index, ratio of LL-37 MIC100 to compound MIC100 for Pseudomonas aeruginosa KCTC 1637; format: functional
Staphylococcus aureus [16] = assay: Potency index, ratio of melittin MIC100 to compound MIC100 for Staphylococcus aureus KCTC 1621; format: functional
Pseudomonas aeruginosa [17] = assay: Potency index, ratio of melittin MIC100 to compound MIC100 for Pseudomonas aeruginosa KCTC 1637; format: functional
Staphylococcus aureus [18] = assay: Potency index, ratio of LL-37 MIC100 to compound MIC100 for Staphylococcus aureus KCTC 1621; format: functional

CCC(CC)Cn1cc(N)c(C(=O)N[C@@H](CCCNC(=N)N)C(N)=O)n1
MIC (Staphylococcus aureus [1]): > 64 µg/mL
MIC [2]: > 64 µg/mL
MIC (Escherichia coli [3]): > 64 µg/mL
MIC (Pseudomonas aeruginosa [4]): > 64 µg/mL

N=C(N)NCCC[C@H](NC(=O)c1nn(CCc2cccc3ccccc23)cc1N)C(N)=O
MIC (Staphylococcus aureus [1]): > 64 µg/mL
MIC [2]: > 64 µg/mL
MIC (Escherichia coli [3]): > 64 µg/mL
MIC (Pseudomonas aeruginosa [4]): > 64 µg/mL

N=C(N)NCCC[C@H](NC(=O)c1nn(CCC(c2ccccc2)c2ccccc2)cc1NC(=O)[C@H](CCCNC(=N)N)NC(=O)c1nn(CCC(c2ccccc2)c2ccccc2)cc1N)C(N)=O
MIC (Staphylococcus aureus [1]): 8 µg/mL (≈ 8.55 µM)
MIC [2]: 32 µg/mL (≈ 34.2 µM)
MIC (Escherichia coli [3]): 32 µg/mL (≈ 34.2 µM)
MIC (Pseudomonas aeruginosa [4]): 32 µg/mL (≈ 34.2 µM)

CCC(CC)Cn1cc(NC(=O)[C@@H](N)CCCNC(=N)N)c(C(=O)N[C@@H](CCCNC(=N)N)C(N)=O)n1
MIC (Staphylococcus aureus [1]): > 64 µg/mL
MIC [2]: > 64 µg/mL
MIC (Escherichia coli [3]): > 64 µg/mL
MIC (Pseudomonas aeruginosa [4]): > 64 µg/mL

N=C(N)NCCC[C@H](NC(=O)c1nn(CCc2cccc3ccccc23)cc1NC(=O)[C@@H](N)CCCNC(=N)N)C(N)=O
MIC (Staphylococcus aureus [1]): 32 µg/mL (≈ 54 µM)
MIC [2]: > 64 µg/mL
MIC (Escherichia coli [3]): > 64 µg/mL
MIC (Pseudomonas aeruginosa [4]): > 64 µg/mL

N=C(N)NCCC[C@H](NC(=O)c1nn(CCCc2ccccc2)cc1NC(=O)[C@@H](N)CCCNC(=N)N)C(N)=O
MIC (Staphylococcus aureus [1]): 64 µg/mL (≈ 115 µM)
MIC [2]: > 64 µg/mL
MIC (Escherichia coli [3]): > 64 µg/mL
MIC (Pseudomonas aeruginosa [4]): > 64 µg/mL

N=C(N)NCCC[C@H](NC(=O)c1nn(CCc2cccc3ccccc23)cc1NC(=O)[C@H](CCCNC(=N)N)NC(=O)c1nn(CCc2cccc3ccccc23)cc1NC(=O)[C@@H](N)CCCNC(=N)N)C(N)=O
MIC (Staphylococcus aureus [1]): 4 µg/mL (≈ 3.95 µM)
MIC [2]: 32 µg/mL (≈ 31.6 µM)
MIC (Escherichia coli [3]): 32 µg/mL (≈ 31.6 µM)
MIC (Pseudomonas aeruginosa [4]): 8 µg/mL (≈ 7.9 µM)

CC[C@H](C)[C@H](NC(=O)[C@H](CCCCN)NC(=O)[C@H](CCC(=O)O)NC(=O)[C@H](CCCCN)NC(=O)[C@H](CO)NC(=O)[C@H](CCCCN)NC(=O)[C@H](CCCNC(=N)N)NC(=O)[C@H](Cc1ccccc1)NC(=O)[C@H](Cc1ccccc1)NC(=O)[C@H](CC(=O)O)NC(=O)CNC(=O)[C@H](CC(C)C)NC(=O)[C@@H](N)CC(C)C)C(=O)NCC(=O)N[C@@H](CCCCN)C(=O)N[C@@H](CCC(=O)O)C(=O)N[C@@H](Cc1ccccc1)C(=O)N[C@@H](CCCCN)C(=O)N[C@@H](CCCNC(=N)N)C(=O)N[C@H](C(=O)N[C@H](C(=O)N[C@@H](CCC(N)=O)C(=O)N[C@@H](CCCNC(=N)N)C(=O)N[C@H](C(=O)N[C@@H](CCCCN)C(=O)N[C@@H](CC(=O)O)C(=O)N[C@@H](Cc1ccccc1)C(=O)N[C@@H](CC(C)C)C(=O)N[C@@H](CCCNC(=N)N)C(=O)N[C@@H](CC(N)=O)C(=O)N[C@@H](CC(C)C)C(=O)N[C@H](C(=O)N1CCC[C@H]1C(=O)N[C@@H](CCCNC(=N)N)C(=O)N[C@H](C(=O)N[C@@H](CCC(=O)O)C(=O)N[C@@H](CO)C(=O)O)[C@@H](C)O)C(C)C)[C@@H](C)CC)C(C)C)[C@@H](C)CC [CATHELICIDIN]
MIC (Staphylococcus aureus [1]): 32 µg/mL (≈ 7.12 µM)
MIC [2]: 32 µg/mL (≈ 7.12 µM)
Activity (Escherichia coli [5]): Active
IC90 (Pseudomonas aeruginosa [6]): 64 µg/mL (≈ 14.2 µM)
TI [7]: 25.6
Activity (Staphylococcus aureus [8]): Active
MIC (Escherichia coli [3]): 32 µg/mL (≈ 7.12 µM)
TI [9]: 25.6
MIC (Pseudomonas aeruginosa [4]): 64 µg/mL (≈ 14.2 µM)
TI [10]: 25.6
TI [11]: 25.6

N=C(N)NCCC[C@@H]1NC(=O)c2nn(CCC(c3ccccc3)c3ccccc3)cc2NC(=O)CSCC(C(N)=O)NC(=O)[C@H](CCCNC(=N)N)NC(=O)c2nn(CCC(c3ccccc3)c3ccccc3)cc2NC1=O (some centres not stated)
MIC (Staphylococcus aureus [1]): 16 µg/mL (≈ 14.8 µM)
MIC [2]: 64 µg/mL (≈ 59.3 µM)
MIC (Escherichia coli [3]): > 64 µg/mL
MIC (Pseudomonas aeruginosa [4]): > 64 µg/mL

N=C(N)NCCC[C@H](NC(=O)c1nn(CCC(c2ccccc2)c2ccccc2)cc1NC(=O)[C@H](CCCNC(=N)N)NC(=O)c1nn(CCC(c2ccccc2)c2ccccc2)cc1NC(=O)[C@H](CCCNC(=N)N)NC(=O)c1nn(CCC(c2ccccc2)c2ccccc2)cc1N)C(N)=O
MIC (Staphylococcus aureus [1]): 32 µg/mL (≈ 22.9 µM)
MIC [2]: 64 µg/mL (≈ 45.9 µM)
MIC (Escherichia coli [3]): 64 µg/mL (≈ 45.9 µM)
MIC (Pseudomonas aeruginosa [4]): > 64 µg/mL

N=C(N)NCCC[C@H](NC(=O)c1nn(CCc2cccc3ccccc23)cc1NC(=O)[C@H](CCCNC(=N)N)NC(=O)c1nn(CCc2cccc3ccccc23)cc1NC(=O)[C@H](CCCNC(=N)N)NC(=O)c1nn(CCc2cccc3ccccc23)cc1N)C(N)=O
MIC (Staphylococcus aureus [1]): 8 µg/mL (≈ 6.27 µM)
MIC [2]: 64 µg/mL (≈ 50.2 µM)
MIC (Escherichia coli [3]): > 64 µg/mL
MIC (Pseudomonas aeruginosa [4]): > 64 µg/mL

CC[C@H](C)[C@H](NC(=O)CN)C(=O)NCC(=O)N[C@@H](C)C(=O)N[C@H](C(=O)N[C@@H](CC(C)C)C(=O)N[C@@H](CCCCN)C(=O)N[C@H](C(=O)N[C@@H](CC(C)C)C(=O)N[C@H](C(=O)N[C@H](C(=O)NCC(=O)N[C@@H](CC(C)C)C(=O)N1CCC[C@H]1C(=O)N[C@@H](C)C(=O)N[C@@H](CC(C)C)C(=O)N[C@H](C(=O)N[C@@H](CO)C(=O)N[C@@H](Cc1c[nH]c2ccccc12)C(=O)N[C@H](C(=O)N[C@@H](CCCCN)C(=O)N[C@@H](CCCNC(=N)N)C(=O)N[C@@H](CCCCN)C(=O)N[C@@H](CCCNC(=N)N)C(=O)N[C@@H](CCC(N)=O)C(=O)N[C@@H](CCC(N)=O)C(N)=O)[C@@H](C)CC)[C@@H](C)CC)[C@@H](C)O)[C@@H](C)O)C(C)C)C(C)C [MELITTIN]
Activity (Escherichia coli [5]): Active
TI [7]: 0.5
Activity (Staphylococcus aureus [8]): Active
Activity (Escherichia coli [12]): inactive
Activity (Staphylococcus aureus [13]): inactive
Activity (Escherichia coli [14]): Dose-dependent effect
TI [9]: 0.5
TI [10]: 0.5
TI [11]: 0.5
MIC (Enterococcus faecium): 16 µg/mL (≈ 5.62 µM)

N=C(N)NCCC[C@H](NC(=O)c1nn(CCC(c2ccccc2)c2ccccc2)cc1NC(=O)[C@@H](N)CCCNC(=N)N)C(N)=O
MIC (Staphylococcus aureus [1]): 8 µg/mL (≈ 12.6 µM)
MIC [2]: > 64 µg/mL
Ratio (Pseudomonas aeruginosa [15]): 4 - 8
MIC (Escherichia coli [3]): > 64 µg/mL
Ratio (Staphylococcus aureus [16]): 2 - 4
Ratio (Pseudomonas aeruginosa [17]): 2 - 4
MIC (Pseudomonas aeruginosa [4]): 8 µg/mL (≈ 12.6 µM)
Ratio (Staphylococcus aureus [18]): 4 - 8

N=C(N)NCCC[C@H](NC(=O)c1nn(CCC(c2ccccc2)c2ccccc2)cc1N)C(N)=O
MIC (Staphylococcus aureus [1]): > 64 µg/mL
MIC [2]: > 64 µg/mL
MIC (Escherichia coli [3]): > 64 µg/mL
MIC (Pseudomonas aeruginosa [4]): 32 µg/mL (≈ 67.1 µM)

N=C(N)NCCC[C@H](NC(=O)c1nn(CCCc2ccccc2)cc1N)C(N)=O
MIC (Staphylococcus aureus [1]): > 64 µg/mL
MIC [2]: > 64 µg/mL
MIC (Escherichia coli [3]): > 64 µg/mL
MIC (Pseudomonas aeruginosa [4]): > 64 µg/mL
